From ChEMBL document CHEMBL1124049, “Synthesis and biological characterization of pyridohomotropanes. Structure-activity relationships of conformationally restricted nicotinoids” (J Med Chem, 1988)

What was measured:
Acetylcholine receptor [1] = target: T1, Acetylcholine receptor (Torpedo californica, UniProt P02710+P02712+P02714+P02718); test: Inhibition of [3H]MCC binding to torpedo electroplax membranes
Procedure, shortened: (§1)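 Membranes from whole rat brain or Torpedo electric organ, homogenized in 30 volumes 0.05 M NaH2PO4 pH 7.0 and spun at 50000g for 30 min. Each tube held 2 mg brain protein or 1 mg electric organ protein, 1 × 10⁻⁹ M radioligand (final), and varied agent concentrations in 0.05 M NaPO4 pH 7.0.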

Acetylcholine receptor [2] = target: T1, Acetylcholine receptor; test: inhibition of (-)-[3H]nicotine binding to torpedo electroplax membranes; procedure, shortened: as §1
Rattus norvegicus [3] = species: Rattus norvegicus; test: Effective dose required to produce prostration after injection into rat's fourth ventricle; assay type: functional
Procedure, shortened: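 Rats given various doses into the fourth ventricle through chronically implanted cannulae, in 1 μL. Prostration of the limbs was scored, from hind-limb prostration with forelimb weakness up to prostration of all four limbs.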

[4] = target: Neuronal acetylcholine receptor; test: Inhibition of (-)-[3H]nicotine binding to rat brain membranes; assay type: cell membranes, Membrane; procedure, shortened: as §1
Rattus norvegicus [5] = species: Rattus norvegicus; test: Potency for prostration assay, relative to PHT; assay type: functional
[6] = target: Neuronal acetylcholine receptor; test: Inhibition of [3H]MCC binding to rat brain membranes; assay type: cell membranes, Membrane; procedure, shortened: as §1

T1 sequence (P02710 whole entry): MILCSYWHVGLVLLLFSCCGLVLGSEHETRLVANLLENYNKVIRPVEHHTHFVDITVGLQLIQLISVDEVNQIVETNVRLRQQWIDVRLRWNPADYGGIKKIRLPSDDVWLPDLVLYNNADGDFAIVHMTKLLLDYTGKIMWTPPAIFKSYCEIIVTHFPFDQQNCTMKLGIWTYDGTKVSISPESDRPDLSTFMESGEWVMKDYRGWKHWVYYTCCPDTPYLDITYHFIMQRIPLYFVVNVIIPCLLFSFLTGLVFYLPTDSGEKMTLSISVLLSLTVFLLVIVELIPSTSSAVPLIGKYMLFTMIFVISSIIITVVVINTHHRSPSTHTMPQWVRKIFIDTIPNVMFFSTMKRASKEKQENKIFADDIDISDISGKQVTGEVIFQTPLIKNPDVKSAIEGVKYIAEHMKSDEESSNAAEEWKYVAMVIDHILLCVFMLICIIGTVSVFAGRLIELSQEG
T1 sequence (P02712 whole entry): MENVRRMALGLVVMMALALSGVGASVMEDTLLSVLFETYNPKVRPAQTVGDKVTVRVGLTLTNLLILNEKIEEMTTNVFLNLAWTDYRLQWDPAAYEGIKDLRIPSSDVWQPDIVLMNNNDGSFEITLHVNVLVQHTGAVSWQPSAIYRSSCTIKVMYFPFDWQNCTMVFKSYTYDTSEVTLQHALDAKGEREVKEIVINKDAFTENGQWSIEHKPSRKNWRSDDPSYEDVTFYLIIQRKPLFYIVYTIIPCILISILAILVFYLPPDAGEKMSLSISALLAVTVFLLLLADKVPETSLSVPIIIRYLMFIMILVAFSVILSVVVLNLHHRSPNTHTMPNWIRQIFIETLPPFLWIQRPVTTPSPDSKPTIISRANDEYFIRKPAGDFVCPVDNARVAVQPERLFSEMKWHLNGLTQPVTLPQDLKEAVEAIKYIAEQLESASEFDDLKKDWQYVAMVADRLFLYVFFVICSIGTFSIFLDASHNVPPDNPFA
T1 sequence (P02718 whole entry): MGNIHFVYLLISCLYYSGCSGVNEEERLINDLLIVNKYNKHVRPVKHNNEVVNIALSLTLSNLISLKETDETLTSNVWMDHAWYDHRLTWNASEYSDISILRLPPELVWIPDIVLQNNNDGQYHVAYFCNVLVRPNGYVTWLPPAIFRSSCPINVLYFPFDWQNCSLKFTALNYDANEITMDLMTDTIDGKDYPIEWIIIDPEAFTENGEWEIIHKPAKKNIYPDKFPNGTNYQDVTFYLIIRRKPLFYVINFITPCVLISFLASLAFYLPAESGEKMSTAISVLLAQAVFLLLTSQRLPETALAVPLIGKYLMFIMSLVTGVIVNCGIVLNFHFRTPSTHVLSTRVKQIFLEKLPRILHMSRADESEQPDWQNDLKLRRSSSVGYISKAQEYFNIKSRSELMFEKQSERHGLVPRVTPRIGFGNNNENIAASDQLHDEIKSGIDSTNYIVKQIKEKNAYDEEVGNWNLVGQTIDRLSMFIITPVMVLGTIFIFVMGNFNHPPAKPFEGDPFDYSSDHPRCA
T1 sequence (P02714 whole entry): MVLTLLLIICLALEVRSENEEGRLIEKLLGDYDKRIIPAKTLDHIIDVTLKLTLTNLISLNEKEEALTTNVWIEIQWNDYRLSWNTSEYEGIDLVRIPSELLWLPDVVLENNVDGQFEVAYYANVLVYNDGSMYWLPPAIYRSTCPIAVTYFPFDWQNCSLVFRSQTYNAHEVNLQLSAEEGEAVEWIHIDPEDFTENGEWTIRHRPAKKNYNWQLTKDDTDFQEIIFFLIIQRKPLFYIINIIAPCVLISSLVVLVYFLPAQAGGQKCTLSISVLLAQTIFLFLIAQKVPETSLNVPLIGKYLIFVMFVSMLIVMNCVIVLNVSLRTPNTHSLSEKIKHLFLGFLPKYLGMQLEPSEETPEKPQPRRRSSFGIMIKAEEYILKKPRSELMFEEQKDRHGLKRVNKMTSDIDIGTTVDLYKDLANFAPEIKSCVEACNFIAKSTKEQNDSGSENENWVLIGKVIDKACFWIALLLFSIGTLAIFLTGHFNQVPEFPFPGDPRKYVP

SMILES: CN1CCC[C@H]1c1cccnc1 [NICOTINE]
- IC50 (Acetylcholine receptor [1]): 1 nM
- IC50 (Acetylcholine receptor [2]): 4 nM
- ED50 (Rattus norvegicus [3]): 10 nmol

SMILES: CN1C2CCc3ccncc3C1CC2 (centres undefined)
- IC50 [4]: 1000 nM
- IC50 (Acetylcholine receptor [1]): 2000 nM
- IC50 (Acetylcholine receptor [2]): 800 nM
- ED50 (Rattus norvegicus [3]): 500 nmol
- Relative potency (Rattus norvegicus [5]): 0.02
- IC50 [6]: 3000 nM

SMILES: c1cc2c(cn1)C1CCC(CC2)N1 (centres undefined)
- IC50 [4]: 5 nM
- IC50 (Acetylcholine receptor [1]): 0.1 nM
- IC50 (Acetylcholine receptor [2]): 1 nM
- ED50 (Rattus norvegicus [3]): 10 nmol
- Relative potency (Rattus norvegicus [5]): 1
- IC50 [6]: 10 nM

SMILES: c1cncc([C@@H]2CCCN2)c1 [NORNICOTINE]
- IC50 (Acetylcholine receptor [1]): 300 nM
- IC50 (Acetylcholine receptor [2]): 100 nM
- ED50 (Rattus norvegicus [3]): 75 nmol

SMILES: Cc1nccc2c1C1CCC(CC2)N1 (centres undefined)
- IC50 [4]: 900 nM
- IC50 (Acetylcholine receptor [1]): 300 nM
- IC50 (Acetylcholine receptor [2]): 300 nM
- ED50 (Rattus norvegicus [3]): 500 nmol
- Relative potency (Rattus norvegicus [5]): 0.02
- IC50 [6]: 700 nM
